{"source": "paper PMC9441147", "about": "(Drug Design, Development and Therapy, 2022)", "key": {"Basic pKa, measured": {"assay": "Basic pKa, measured", "format": "physicochemical"}, "[1]": {"assay": "Kinetic solubility, pH 6.8", "format": "physicochemical", "conditions": "pH 6.8, aqueous buffer, kinetic from dmso stock"}, "[2]": {"system": "IFNα-induced STAT1 phosphorylation in human T cells or monocytes", "assay": "IFNα-induced STAT1 phosphorylation, flow cytometry", "format": "cell-based", "conditions": "read-out: IC50, IFNα, STAT1", "outline": "(§1)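 PBMCs were isolated by density gradient from healthy human donor blood, sometimes enriched for lymphocytes or monocytes, and rested. Cells were preincubated with serially diluted test compound (DMSO vehicle), then stimulated with the relevant cytokine. They were fixed (formaldehyde), permeabilized and stained for phospho-STAT, with isotype-control gates and surface-marker cell gating. Flow cytometry gave % phospho-STAT+ cells. Inhibition was calculated versus vehicle-treated stimulated cells to derive IC50.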"}, "[3]": {"system": "IL-12-induced STAT4 phosphorylation in human CD3+ T cells and CD56+ NK cells", "assay": "IL-12-induced STAT4 phosphorylation, flow cytometry", "format": "cell-based", "conditions": "T-cell, read-out: IC50, IL-12, STAT4", "outline": "as §1"}, "OVA-challenged rats": {"system": "OVA-challenged rats", "assay": "Airway and lung inflammation in OVA-induced rat model of asthma", "format": "in vivo", "conditions": "IT", "outline": "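Rats sensitized IP with OVA (100 µg/rat) in aluminium/magnesium hydroxide on days 0, 14, 21 and challenged day 28 with 1% aerosolized OVA for 30 min. Test compound was given IT under isoflurane at 1 mL/kg, 1 h before challenge (100–3000 µg/kg). BAL (2 × 3 mL RPMI) was taken 24 h post-challenge. Leukocytes were counted automatically, with differentials from Wright-stained cytospins; n=7–10/group.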"}, "STAT5a phosphorylation": {"system": "STAT5a phosphorylation", "assay": "pSTAT5a in whole lung homogenate, OVA-challenged rats", "format": "in vivo, rat", "conditions": "IT dosing, 2 hours after OVA challenge, vs OVA/vehicle", "outline": "(§2)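 In the OVA-sensitized, OVA-challenged rat model, test compound was given IT 1 h before challenge. Post-caval lung lobes taken 2 h after challenge were powderized in liquid nitrogen and lysed in buffer with protease/phosphatase inhibitors. Protein was measured by Bradford assay. Lysate (10 µg protein) was run on MSD phospho-STAT3/STAT5a/STAT5b/Akt(T308) plates, and blank-subtracted electrochemiluminescence was read.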"}, "STAT3 phosphorylation": {"system": "STAT3 phosphorylation", "assay": "pSTAT3 in whole lung homogenate, OVA-challenged rats", "format": "in vivo, rat", "conditions": "IT dosing, 2 hours after OVA challenge, vs OVA/vehicle", "outline": "as §2"}, "[4]": {"system": "IL-4-induced STAT6 phosphorylation in human CD4+ T cells", "assay": "IL-4-induced STAT6 phosphorylation, flow cytometry", "format": "cell-based", "conditions": "read-out: IC50, IL-4, STAT6", "outline": "as §1"}, "STAT5b phosphorylation": {"system": "STAT5b phosphorylation", "assay": "pSTAT5b in whole lung homogenate, OVA-challenged rats", "format": "in vivo, rat", "conditions": "IT dosing, 2 hours after OVA challenge, vs OVA/vehicle", "outline": "as §2"}, "[5]": {"assay": "Lung and plasma PK after single intratracheal dose in treatment-naïve rats", "format": "in vivo", "conditions": "rat", "outline": "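Treatment-naïve rats were given a single IT dose, at a lung-deposited dose of 52 or 30 µg/kg depending on compound. Plasma and lungs were sampled at 0.03, 0.5, 2, 6, 8 and 24 h, three animals per time point. Post-caval lobes were bead-homogenized in Ringer's solution. Samples were protein-precipitated with acetonitrile containing 0.2% formic acid and internal standard, then analysed by LC-MS/MS.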"}, "[6]": {"system": "TSLP-induced production of CCL17 in human CD14+ monocytes", "assay": "TSLP-induced CCL17 release in monocytes", "format": "cell-based", "conditions": "Monocyte, read-out: IC50, TSLP, CCL17", "outline": "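Human monocytes were taken from PBMCs isolated by density gradient from healthy donor blood. They were preincubated with serially diluted test compound (DMSO vehicle), then stimulated with recombinant TSLP. Supernatants were collected by brief centrifugation, and released CCL17 was quantified by ELISA or MSD U-plex immunoassay. Reduction versus vehicle-treated stimulated cells gave IC50.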"}, "[7]": {"system": "IL-13-induced STAT6 phosphorylation in human CD14+ monocytes", "assay": "IL-13-induced STAT6 phosphorylation in monocytes", "format": "cell-based", "conditions": "Monocyte, read-out: IC50, IL-13, STAT6", "outline": "as §1"}, "[8]": {"system": "phosphorylated STAT3-positive cell nuclei", "assay": "pSTAT3 immunohistochemistry of lung sections, OVA-challenged rats", "format": "in vivo, rat", "conditions": "OVA/AZD4604 1 mg/kg versus OVA/vehicle"}, "[9]": {"assay": "In vivo plasma PK after IV dosing in rats", "conditions": "rat", "outline": "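Rats received a single IV bolus of test compound, at 1.0 or 0.5 mg/kg depending on compound; n=2. Plasma was then sampled to derive clearance, steady-state volume of distribution and terminal half-life.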"}, "[10]": {"system": "IL-2-induced STAT5 phosphorylation in human T cells", "assay": "IL-2-induced STAT5 phosphorylation in human T cells, flow cytometry", "format": "cell-based", "conditions": "T-cell, read-out: IC50, IL-2, STAT5 (human)", "outline": "as §1"}, "JAK3": {"biological_target": "T1, JAK3 (Homo sapiens, UniProt P52333)", "T1 sequence (P52333 1-1124)": "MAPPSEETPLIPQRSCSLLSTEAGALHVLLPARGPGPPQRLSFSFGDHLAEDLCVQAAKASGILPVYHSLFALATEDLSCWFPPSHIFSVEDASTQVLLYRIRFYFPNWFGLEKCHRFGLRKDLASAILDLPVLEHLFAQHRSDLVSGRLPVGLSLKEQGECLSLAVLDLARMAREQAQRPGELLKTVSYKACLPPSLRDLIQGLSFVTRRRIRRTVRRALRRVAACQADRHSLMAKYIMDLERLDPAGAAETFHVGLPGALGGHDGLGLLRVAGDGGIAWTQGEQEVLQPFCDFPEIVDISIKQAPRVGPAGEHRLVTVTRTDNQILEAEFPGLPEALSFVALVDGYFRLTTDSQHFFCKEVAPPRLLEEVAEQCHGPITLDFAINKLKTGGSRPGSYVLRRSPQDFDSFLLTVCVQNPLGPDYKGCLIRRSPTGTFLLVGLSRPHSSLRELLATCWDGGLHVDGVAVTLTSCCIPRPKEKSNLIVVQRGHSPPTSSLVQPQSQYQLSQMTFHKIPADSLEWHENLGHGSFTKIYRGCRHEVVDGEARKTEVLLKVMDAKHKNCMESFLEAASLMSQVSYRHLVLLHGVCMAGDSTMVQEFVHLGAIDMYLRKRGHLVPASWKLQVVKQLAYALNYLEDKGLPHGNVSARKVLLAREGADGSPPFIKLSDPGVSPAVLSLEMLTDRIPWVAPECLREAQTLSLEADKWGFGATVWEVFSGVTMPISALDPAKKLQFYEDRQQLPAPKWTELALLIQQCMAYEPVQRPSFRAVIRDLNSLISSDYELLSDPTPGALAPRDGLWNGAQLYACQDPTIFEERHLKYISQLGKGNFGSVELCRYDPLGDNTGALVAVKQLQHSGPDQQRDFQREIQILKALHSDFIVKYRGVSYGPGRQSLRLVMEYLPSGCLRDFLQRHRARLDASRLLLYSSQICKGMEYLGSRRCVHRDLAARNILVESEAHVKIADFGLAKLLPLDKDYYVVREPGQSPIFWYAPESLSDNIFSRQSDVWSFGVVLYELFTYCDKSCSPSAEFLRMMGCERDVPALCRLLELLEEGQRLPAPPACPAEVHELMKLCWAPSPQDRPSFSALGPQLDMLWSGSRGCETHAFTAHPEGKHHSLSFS", "assay": "JAK3 enzymatic assay, 1 mM ATP", "format": "biochemical"}, "[11]": {"assay": "In vitro rat plasma protein binding", "format": "in vitro ADME"}, "pAkt": {"system": "pAkt", "assay": "pAkt analysis in lung tissue, OVA rat model", "format": "in vivo", "conditions": "lung tissue 2 hours after OVA challenge", "outline": "as §2"}, "[12]": {"assay": "Thermodynamic solubility, pH 7.4", "format": "physicochemical"}, "NF-κB": {"system": "NF-κB", "assay": "NF-κB p65 analysis in lung tissue, OVA rat model", "format": "in vivo", "conditions": "lung tissue 2 hours after OVA challenge", "outline": "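In the OVA-sensitized, OVA-challenged rat model, test compound was given IT 1 h before challenge. Lungs were powderized 2 h after challenge and nuclear extracts prepared with a nuclear extraction kit. Nuclear extract (10 µg) was assayed for NF-κB p65 activation by TransAm ELISA-type assay.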"}, "[13]": {"assay": "Caco-2 permeability, pH 6.5", "format": "in vitro ADME", "conditions": "human, Caco-2, pH 6.5"}, "JAK1": {"biological_target": "JAK1 (Homo sapiens, UniProt P23458)", "sequence (P23458 whole entry)": "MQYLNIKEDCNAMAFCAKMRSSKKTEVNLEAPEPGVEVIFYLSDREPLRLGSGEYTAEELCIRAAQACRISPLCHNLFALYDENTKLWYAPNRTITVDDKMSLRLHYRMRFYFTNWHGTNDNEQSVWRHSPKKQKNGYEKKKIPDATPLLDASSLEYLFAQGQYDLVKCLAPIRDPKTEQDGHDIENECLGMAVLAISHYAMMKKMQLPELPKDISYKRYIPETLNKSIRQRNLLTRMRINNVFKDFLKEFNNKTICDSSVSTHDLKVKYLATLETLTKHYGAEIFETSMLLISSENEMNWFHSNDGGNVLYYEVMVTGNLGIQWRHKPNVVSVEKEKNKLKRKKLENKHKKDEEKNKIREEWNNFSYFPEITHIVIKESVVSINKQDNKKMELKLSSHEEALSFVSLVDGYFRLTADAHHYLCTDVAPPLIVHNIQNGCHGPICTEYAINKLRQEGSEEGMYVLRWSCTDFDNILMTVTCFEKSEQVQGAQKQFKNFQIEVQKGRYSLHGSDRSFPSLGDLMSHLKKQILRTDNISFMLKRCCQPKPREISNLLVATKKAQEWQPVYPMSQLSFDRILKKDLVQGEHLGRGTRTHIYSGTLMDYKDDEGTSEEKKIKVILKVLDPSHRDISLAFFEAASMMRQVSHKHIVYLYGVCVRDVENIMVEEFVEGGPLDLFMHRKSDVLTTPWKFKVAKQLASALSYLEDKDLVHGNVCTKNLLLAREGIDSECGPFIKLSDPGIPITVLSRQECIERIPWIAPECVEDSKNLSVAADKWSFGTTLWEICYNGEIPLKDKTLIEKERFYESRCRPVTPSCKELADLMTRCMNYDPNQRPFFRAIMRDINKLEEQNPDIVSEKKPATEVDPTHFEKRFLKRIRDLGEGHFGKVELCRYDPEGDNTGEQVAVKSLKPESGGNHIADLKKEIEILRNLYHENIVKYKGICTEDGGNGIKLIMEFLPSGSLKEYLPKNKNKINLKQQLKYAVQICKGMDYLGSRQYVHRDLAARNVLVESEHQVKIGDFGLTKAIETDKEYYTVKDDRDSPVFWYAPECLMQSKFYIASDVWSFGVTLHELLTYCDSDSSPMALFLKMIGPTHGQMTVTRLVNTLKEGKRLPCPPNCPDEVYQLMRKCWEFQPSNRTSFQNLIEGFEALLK", "conditions": "biochemical assays; cited from earlier work"}}}
{"compound": "COC[C@H](C(=O)Nc1cccc2c(-c3nc(Nc4cccc(S(C)(=O)=O)c4F)ncc3F)c[nH]c12)N1CCN(C)CC1", "note": "[AZD4604]", "values": [{"measurement": "pKa", "setting": "Basic pKa, measured", "value": 7.9}, {"measurement": "solubility kinetic", "setting": "[1]", "value": 18, "unit": "µM"}, {"measurement": "IC50", "setting": "[2]", "value": 1.2, "unit": "nM"}, {"measurement": "IC50", "setting": "[3]", "value": 98, "unit": "nM"}, {"measurement": "eosinophil numbers in BALF", "setting": "OVA-challenged rats; 24 hours after OVA challenge, vs OVA/vehicle", "value": "numerically reduced"}, {"measurement": "eosinophil numbers in lung tissue", "setting": "OVA-challenged rats; 24 hours after OVA challenge, vs vehicle, to levels seen in saline-challenged animals", "value": "reduced"}, {"measurement": "cytokines eotaxin and IL-1β in BALF", "setting": "OVA-challenged rats; vs OVA/vehicle", "value": "numerically lowered"}, {"measurement": "levels of lymphocytes, neutrophils, and macrophages in BALF", "setting": "OVA-challenged rats; vs OVA/vehicle", "value": "numerically lowered"}, {"measurement": "STAT5a phosphorylation in whole lung homogenates", "setting": "STAT5a phosphorylation", "value": "dose-dependently inhibited"}, {"measurement": "STAT3 phosphorylation in whole lung homogenates", "setting": "STAT3 phosphorylation", "value": "dose-dependently inhibited"}, {"measurement": "IC50", "setting": "[4]", "value": 16.9, "unit": "nM"}, {"measurement": "STAT5b phosphorylation in whole lung homogenates", "setting": "STAT5b phosphorylation", "value": "dose-dependently inhibited"}, {"measurement": "proportion of the dose remaining in whole lung tissue 24 hours after administration", "setting": "[5]; IT, assuming 100% lung deposition", "value": 0.3, "unit": "%"}, {"measurement": "half-life", "setting": "[5]; lung, inhaled or intranasal", "value": "~5", "unit": "h"}, {"measurement": "half-life", "setting": "[5]; lung, other: intratracheal", "value": 5, "unit": "h"}, {"measurement": "half-life", "setting": "[5]; plasma, inhaled or intranasal", "value": "~5", "unit": "h"}, {"measurement": "IC50", "setting": "[6]", "value": 57, "unit": "nM"}, {"measurement": "IC50", "setting": "[7]", "value": 23.1, "unit": "nM"}, {"measurement": "proportion of phosphorylated STAT3-positive cell nuclei in endothelium and bronchial epithelium", "setting": "[8]; P < 0.01", "value": "significantly reduced"}, {"measurement": "proportion of phosphorylated STAT3-positive cell nuclei in the alveolar epithelium", "setting": "[8]; P < 0.05", "value": "significantly reduced"}, {"measurement": "Vd", "setting": "[9]", "value": 9.9, "unit": "L/kg"}, {"measurement": "clearance", "setting": "[9]", "value": 33, "unit": "mL/min/kg"}, {"measurement": "half-life", "setting": "[9]", "value": 4.2, "unit": "h"}, {"measurement": "IC50", "setting": "[10]", "value": 21, "unit": "nM"}, {"measurement": "IC50", "setting": "JAK3", "value": "> 10000", "unit": "nM"}, {"measurement": "In vitro rat plasma protein binding, % free", "setting": "[11]", "value": 10.4, "unit": "% free"}, {"measurement": "effect on pAkt", "setting": "pAkt", "value": "no significant effect"}, {"measurement": "solubility thermodynamic", "setting": "[12]", "value": 6.6, "unit": "µM"}, {"measurement": "effect on NF-κB", "setting": "NF-κB", "value": "no significant effect"}, {"measurement": "Papp", "setting": "[13]", "value": 6.7, "unit": "×10⁻⁶ cm/s"}]}
{"compound": "CN(CCC#N)C1CCN(C(=O)Cn2cc(NC(=O)c3cnn4cccnc34)c(-c3cc(Cl)ccc3OC(F)F)n2)CC1", "note": "[GDC-0214]", "values": [{"measurement": "increased selectivity for JAK1 over JAK2", "setting": "JAK1", "value": "twofold"}]}
{"compound": "CN(CCC#N)C1CCN(C(=O)Cn2cc(NC(=O)c3cnn4cccnc34)c(-c3cc(Cl)ccc3OC(F)F)n2)CC1", "note": "[iJak-381]", "values": [{"measurement": "increased selectivity for JAK1 over JAK2", "setting": "JAK1", "value": "sixfold"}]}
